How the values were obtained:
[1] = target: T1, UDP-glucuronosyltransferase 1A10 (Homo sapiens, UniProt Q9HAW8); assay: Activity of human recombinant UGT1A10 expressed in baculovirus-infected Sf9 cells assessed as glucuronidation activity per mg of protein at 100 to 200 uM after 60 mins in presence of 3 mM UDP-GlcUA; format: ADME; conditions: sf9, 1 h
T1 sequence (Q9HAW8 whole entry): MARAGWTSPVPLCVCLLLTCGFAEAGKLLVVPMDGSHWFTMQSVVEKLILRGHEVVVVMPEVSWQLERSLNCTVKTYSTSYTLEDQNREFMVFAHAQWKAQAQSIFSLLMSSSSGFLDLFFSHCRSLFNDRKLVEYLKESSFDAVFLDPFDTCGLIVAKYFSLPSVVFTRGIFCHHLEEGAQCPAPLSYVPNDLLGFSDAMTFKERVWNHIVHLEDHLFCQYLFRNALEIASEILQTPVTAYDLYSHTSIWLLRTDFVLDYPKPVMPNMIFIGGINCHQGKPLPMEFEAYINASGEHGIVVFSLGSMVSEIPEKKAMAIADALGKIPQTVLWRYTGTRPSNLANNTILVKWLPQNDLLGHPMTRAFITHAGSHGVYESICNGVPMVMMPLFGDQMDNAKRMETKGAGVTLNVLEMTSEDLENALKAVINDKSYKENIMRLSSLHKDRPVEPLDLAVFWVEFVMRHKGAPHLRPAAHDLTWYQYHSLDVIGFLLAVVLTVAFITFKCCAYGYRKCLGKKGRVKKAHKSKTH
How it was run: (§1)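 Screening: 5 μg recombinant UGT protein (His-tag levels normalized) in Tris-HCl pH 7.4, 5 mM MgCl2, 5 mM saccharolactone, 2% DMSO to permeabilize membranes. Substrate at 100 or 200 μM, added in water. Started with 3 mM UDP-GlcUA, 60 min at 37°C, stopped with ethanol, then centrifuged. Glucuronide quantified by reversed-phase C18 HPLC against the substrate response; triplicates.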

[2] = target: T1, UDP-glucuronosyltransferase 1A10; assay: Activity of human recombinant UGT1A10 expressed in baculovirus-infected Sf9 cells assessed as metabolite formation at 200 uM after 60 mins by HPLC analysis; format: ADME; conditions: sf9, 1 h
How it was run: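 Protein (5 μg UGT1A10 or microsomal) incubated with 0.2 mM substrate and 3 mM UDP-GlcUA, 60 min. HPLC on C18 at 25°C with a 15–80% methanol gradient in 0.05 M ammonium formate pH 3.4 at 1 ml/min. ESI positive-ion MS and UV/Vis spectra taken from the peaks. Glucuronide confirmed by 60 min further treatment with 1000 U E. coli β-glucuronidase.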

[3] = tested on: Liver microsome; assay: Drug metabolism in human liver microsomes assessed as glucuronidation activity at 0.2 mM for 60 mins by ESI-MS analysis in presence of 3 mM UDP-GlcUA; format: ADME; conditions: 1 h, 200 µM
How it was run: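 Single-donor liver or intestinal microsomes (20 μg total protein) incubated with 0.2 mM substrate and 3 mM UDP-GlcUA for 60 min at 37°C in Tris-HCl pH 7.4, MgCl2, saccharolactone, 2% DMSO. Ethanol stop, centrifuged, HPLC analysis; triplicates.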

[4] = tested on: Liver microsome; assay: Drug metabolism in human liver microsomes assessed as glucuronidation per mg of protein after 60 mins by Michaelis-Menten equation in presence of 3 mM UDP-GlcUA; format: ADME; conditions: 1 h
How it was run: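 Recombinant UGT membrane protein (5 μg; His-tagged UGT1A levels normalized by anti-His Western blot) or single-donor microsomes (20 μg) incubated with substrate 5–1000 μM and 3 mM UDP-GlcUA in […] pH 7.4, 5 mM MgCl2, 5 mM saccharolactone, 2% DMSO, 60 min, 37°C. Ethanol stop, centrifuged, HPLC-UV. Initial velocities fitted to Michaelis-Menten, Hill or substrate-inhibition models; three determinations.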

[5] = target: T2, UDP-glucuronosyltransferase 1A7 (Homo sapiens, UniProt Q9HAW7); assay: Activity of human recombinant UGT1A7 expressed in baculovirus-infected Sf9 cells assessed as glucuronidation activity per mg of protein at 100 to 200 uM after 60 mins in presence of 3 mM UDP-GlcUA; format: ADME; conditions: sf9, 1 h; how it was run: as §1
T2 sequence (Q9HAW7 whole entry): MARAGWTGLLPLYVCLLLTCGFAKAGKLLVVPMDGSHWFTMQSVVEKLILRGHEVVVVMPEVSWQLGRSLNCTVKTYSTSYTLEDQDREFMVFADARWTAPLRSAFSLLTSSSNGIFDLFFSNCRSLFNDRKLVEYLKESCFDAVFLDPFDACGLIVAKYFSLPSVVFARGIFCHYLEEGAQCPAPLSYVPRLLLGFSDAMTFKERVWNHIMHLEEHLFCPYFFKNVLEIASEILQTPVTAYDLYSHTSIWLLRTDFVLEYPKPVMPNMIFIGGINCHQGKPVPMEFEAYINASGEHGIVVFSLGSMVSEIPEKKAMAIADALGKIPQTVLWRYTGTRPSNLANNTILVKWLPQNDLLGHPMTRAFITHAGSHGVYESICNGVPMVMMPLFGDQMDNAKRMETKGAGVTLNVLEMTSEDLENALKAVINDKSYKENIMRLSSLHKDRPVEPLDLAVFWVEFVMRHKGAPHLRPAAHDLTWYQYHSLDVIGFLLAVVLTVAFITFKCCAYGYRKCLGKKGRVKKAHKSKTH

[6] = target: T3, UDP-glucuronosyltransferase 1A8 (Homo sapiens, UniProt Q9HAW9); assay: Activity of human recombinant UGT1A8 expressed in baculovirus-infected Sf9 cells assessed as glucuronidation activity per mg of protein at 100 to 200 uM after 60 mins in presence of 3 mM UDP-GlcUA; format: ADME; conditions: sf9, 1 h; how it was run: as §1
T3 sequence (Q9HAW9 whole entry): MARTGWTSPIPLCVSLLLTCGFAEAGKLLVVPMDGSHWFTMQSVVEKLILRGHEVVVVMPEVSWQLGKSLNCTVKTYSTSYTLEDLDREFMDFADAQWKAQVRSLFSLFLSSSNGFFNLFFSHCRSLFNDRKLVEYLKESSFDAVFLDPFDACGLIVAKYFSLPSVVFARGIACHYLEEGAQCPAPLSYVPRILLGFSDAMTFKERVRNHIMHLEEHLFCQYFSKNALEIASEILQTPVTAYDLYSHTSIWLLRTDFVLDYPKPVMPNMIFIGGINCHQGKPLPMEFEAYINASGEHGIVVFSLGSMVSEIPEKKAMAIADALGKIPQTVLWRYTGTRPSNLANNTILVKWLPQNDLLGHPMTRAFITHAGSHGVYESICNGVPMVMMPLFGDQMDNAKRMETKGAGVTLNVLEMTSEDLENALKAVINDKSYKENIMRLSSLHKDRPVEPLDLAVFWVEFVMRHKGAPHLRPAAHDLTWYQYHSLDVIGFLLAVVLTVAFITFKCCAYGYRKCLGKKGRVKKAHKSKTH

[7] = Drug metabolism in human duodenum microsomes assessed as glucuronidation activity at 0.1 mM for 60 mins in presence of 3 mM UDP-GlcUA; format: ADME, microsome; conditions: 1 h, 100 µM
How it was run: (§2)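 Microsomes from single donors (20 μg protein) incubated with 0.1 mM substrate and 3 mM UDP-GlcUA for 60 min at 37°C in Tris-HCl pH 7.4 buffer with 5 mM MgCl2, 5 mM saccharolactone and 2% DMSO. Glucuronide measured by HPLC; donor data summarized as box-and-whisker plots.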

[8] = Drug metabolism in human colon microsomes assessed as glucuronidation activity at 0.1 mM for 60 mins in presence of 3 mM UDP-GlcUA; format: ADME, microsome; conditions: 1 h, 100 µM; how it was run: as §2

| Structure (SMILES) | Drug metabolism [1] [nmol/min/mg] | Drug metabolism [2] | Drug metabolism [3] | Vmax [4] [nmol/min/mg] | Drug metabolism [5] [nmol/min/mg] | Drug metabolism [6] [nmol/min/mg] | Drug metabolism [7] | Drug metabolism [8] |
| --- | --- | --- | --- | --- | --- | --- | --- | --- |
| CCN(CC)CCNc1ccc2ncn3c4ccc(O)cc4c(=O)c1c23 [C-1311] | > 0.5 | metabolite_detected | metabolite_detected | 0.156 | 0.2 | 0.2 | metabolite_detected | metabolite_detected |
| CN(C)CCCNc1ccc2nnn3c4ccc(O)cc4c(=O)c1c23 | > 0.5 | metabolite_detected | metabolite_detected | 0.386 | 0.2 | 0.2 | metabolite_detected | metabolite_detected |
